# Data as given in PubChem BioAssay.
# Active and inactive are the calls of the source.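 How the source made its calls, unless noted: active means viability at or below 10% of carrier control in both of two separate runs; inconclusive means viability at or below 10% in only one of the two runs; inactive means the rest.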
# Key:
# [1] = reducers of endogenous Her2 protein level, primary screen, SKBR3 breast tumor cells, AlphaScreen, ATP viability (AID 461;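 active means Her2 level under about 52% in both replicate screens, with viability over 70% of control, limit read from the data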;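 on Her2 level: lower value means less Her2 protein in the cells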;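 on viability: percent of carrier control wells set as 100% viability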); settings: 18-24 h, measured here: SKBR3 viability, ATP luminescence, at 10 µM
# [2] = molecular target: Receptor tyrosine-protein kinase erbB-2 (Homo sapiens) (UniProt P04626); assay: as above; settings: 18-24 h, at 10 µM, stronger effect = lower value
# [3] = SK-BR-3 cell growth inhibitors, pilot screen, 24 h, human (AID 572); settings: SK-BR-3 viability, CellTiter-Glo luminescence, at 10 µM, stronger effect = lower value;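 further: compound exposure lasted between 18 and 24 h rather than exactly 24 h; 100% = carrier-treated control wells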
# [4] = HUVEC growth inhibition – cell-based, human, primary screen (AID 575;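 active means viability at or below 30% in both replicate assays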;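 further: 100% = median of untreated cell wells with 0.1% DMSO on each plate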); settings: HUVEC proliferation, CellTiter-Glo luminescence, 72 h; at 10 µM; stronger effect = lower value
# How it was run: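 Assay system: Primary human umbilical vein endothelial cells | Quantity: 1250 cells per well | Medium: Supplemented EBM, 2% fetal bovine serum | Detection: CellTiter-Glo luminescence measuring cellular ATP | Read-out: % viability vs DMSO wells | Plate: Collagen-coated 384-well format | Times: 72 h exposure, 37 °C, 5% CO2, 30 min RT equilibration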
# [5] = growth inhibitors of H69AR lung tumor, primary screen, human, duplicate replicates (AID 580;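 active means viability at or under a set limit in both replicates, limit being median viability minus 3 SD, cut at about 48% in these data, passing the limit was not always enough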;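 further: 100% = mean luminescence of untreated wells and 0% = no signal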); settings: H69AR lung tumor cells viability, ATP luminescence, 72 h; at 10 µM; stronger effect = lower value
# [6] = reversal of MRP1-mediated doxorubicin resistance, pilot screen, H69AR cells, doxorubicin co-treatment (AID 601;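 active means viability loss from added drug above about 55%, and viability with drug at most 40%, in both replicates, limit read from the data, passing the limit was not always enough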); settings: CellTiter-Glo, 72 h, at 10 µM; for differential viability (reversal): stronger effect = higher value
# [7] = 384-well plate pilot, post-Golgi transport modulator project, inhibition of yeast transport mutant growth (AID 636; in the data active means inhibition above about 31%); settings: absorbance 615 nm, about 18 h, stronger effect = higher value
# [8] = growth suppression of yeast trafficking mutant, preliminary HTS, modulators of trafficking downstream of Golgi apparatus project, 1536-format plate, OD 615 nm (AID 637; in the data active means inhibition above about 30%); settings: yeast transport mutant growth, absorbance 615 nm, 18 h; stronger effect = higher value
# [9] = H69AR cells + 2 uM doxorubicin, measured here: viability with 2 uM doxorubicin, stronger effect = lower value
# [10] = H69AR cells, compound alone cytotoxicity
# Chain of Receptor tyrosine-protein kinase erbB-2 (Homo sapiens) (P04626 whole entry, looked up): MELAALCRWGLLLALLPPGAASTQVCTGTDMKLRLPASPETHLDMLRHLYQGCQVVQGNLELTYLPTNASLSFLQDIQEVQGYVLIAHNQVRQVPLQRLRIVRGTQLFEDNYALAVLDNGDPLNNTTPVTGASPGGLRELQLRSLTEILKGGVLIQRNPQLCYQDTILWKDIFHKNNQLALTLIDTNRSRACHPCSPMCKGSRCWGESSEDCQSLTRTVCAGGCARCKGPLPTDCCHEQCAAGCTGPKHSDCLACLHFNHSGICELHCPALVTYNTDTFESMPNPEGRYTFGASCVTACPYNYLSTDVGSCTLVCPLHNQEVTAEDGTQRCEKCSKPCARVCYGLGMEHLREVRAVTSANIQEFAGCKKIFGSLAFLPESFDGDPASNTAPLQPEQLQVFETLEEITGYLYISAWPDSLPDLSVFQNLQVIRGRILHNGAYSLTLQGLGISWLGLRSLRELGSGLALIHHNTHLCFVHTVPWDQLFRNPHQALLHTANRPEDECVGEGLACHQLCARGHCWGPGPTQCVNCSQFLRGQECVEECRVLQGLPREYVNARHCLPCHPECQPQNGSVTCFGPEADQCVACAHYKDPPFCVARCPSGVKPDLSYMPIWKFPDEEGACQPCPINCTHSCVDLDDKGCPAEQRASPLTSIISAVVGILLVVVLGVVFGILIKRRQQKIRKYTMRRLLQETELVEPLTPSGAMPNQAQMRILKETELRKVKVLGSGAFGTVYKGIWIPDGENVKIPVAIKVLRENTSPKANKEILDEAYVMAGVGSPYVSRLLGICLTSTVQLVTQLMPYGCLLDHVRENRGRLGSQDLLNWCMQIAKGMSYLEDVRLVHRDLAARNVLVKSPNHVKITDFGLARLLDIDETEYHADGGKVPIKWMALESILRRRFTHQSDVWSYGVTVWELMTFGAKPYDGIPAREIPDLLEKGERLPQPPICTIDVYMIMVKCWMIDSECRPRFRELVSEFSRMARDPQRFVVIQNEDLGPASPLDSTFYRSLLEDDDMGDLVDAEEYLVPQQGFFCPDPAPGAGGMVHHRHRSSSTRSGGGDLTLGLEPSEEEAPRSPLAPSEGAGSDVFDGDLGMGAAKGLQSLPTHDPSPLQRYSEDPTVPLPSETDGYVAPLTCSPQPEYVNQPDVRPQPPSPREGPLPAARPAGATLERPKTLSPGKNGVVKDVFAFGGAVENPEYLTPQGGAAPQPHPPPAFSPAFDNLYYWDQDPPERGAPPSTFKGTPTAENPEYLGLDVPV
SMILES,viability [1],Her2 level [2],viability [3],viability [4],viability [5],differential viability (reversal) ([6]; H69AR cells + 2 uM doxorubicin),"viability [6, 9]","viability [6, 10]",inhibition [7],inhibition [8]
OC(COc1ccccc1)CN1C2=NCCCN2c2ccccc21 (stereo not given),80.5%,79.5% (inactive),80.5% (inactive),97.4% (inactive),92.6% (inactive),7.67% (inactive),85%,92.6%,-4.93% (inactive),3.11% (inactive)
COc1ccccc1CN1C(=S)SC(C)(C)C1NO (stereo not given),100%,93.5% (inactive),100% (inactive),73.8% (inactive),98.3% (inactive),8.72% (inactive),89.6%,98.3%,-3.73% (inactive),2.42% (inactive)
COc1cc(NS(=O)(=O)c2ccc(Br)s2)cc(OC)c1,87%,104% (inactive),87% (inactive),89.6% (inactive),99.9% (inactive),5.59% (inactive),94.3%,99.9%,-6.53% (inactive),-7.7% (inactive)
CCOC(=O)c1[nH]c2ccc(OC)cc2c1NC(=O)CCN1CCC(C)CC1,101%,94.5% (inactive),101% (inactive),94.1% (inactive),96.8% (inactive),-0.37% (inactive),97.2%,96.8%,-3.12% (inactive),-8.73% (inactive)
CCOc1ccc(C2C(C#N)=C(N)Oc3cc(C)n(CCN(C)C)c(=O)c32)cc1OCC (stereo not given),84%,79.5% (inactive),84% (inactive),90.3% (inactive),101% (inactive),17.7% (inactive),83.3%,101%,-4.32% (inactive),-1.43% (inactive)
COc1cc(NC(=O)C(C)Oc2ccccc2)c(C(=O)O)cc1OC (stereo not given),116%,90% (inactive),116% (inactive),96.4% (inactive),92.8% (inactive),11.7% (inactive),81.1%,92.8%,-7.07% (inactive),2.13% (inactive)
c1ccc(CNc2c3c(nc4ncnn24)CCCC3)nc1,95.5%,83.5% (inactive),95.5% (inactive),109% (inactive),85.2% (inactive),-4.29% (inactive),89.5%,85.2%,-5.34% (inactive),-3.33% (inactive)
COc1cccc(CNC(=O)C2CCN(S(=O)(=O)c3ccc(F)cc3)CC2)c1,128%,98.5% (inactive),128% (inactive),95.1% (inactive),97.5% (inactive),-7.57% (inactive),105%,97.5%,-2.37% (inactive),0.48% (inactive)
COc1ccccc1NC(=O)NC1(C(=O)N2CCC(O)CC2)CCCCC1,103%,97% (inactive),103% (inactive),99.2% (inactive),114% (inactive),4.86% (inactive),109%,114%,-3.9% (inactive),-4.13% (inactive)
O=C1CC(c2ccc(Cl)cc2)n2nc(N3C(=O)c4ccccc4C3=O)nc2N1 (stereo not given),106%,93% (inactive),106% (inactive),95.5% (inactive),91.8% (inactive),-2.29% (inactive),94.1%,91.8%,-3.16% (inactive),4.59% (inactive)
N#Cc1ccc(COC(=O)Cn2nnc(-c3ccccc3)n2)cc1,111%,96% (inactive),111% (inactive),89.5% (inactive),70.7% (inactive),6.57% (inactive),64.1%,70.7%,-3.12% (inactive),-0.95% (inactive)
C=CCNC(=O)CSc1ccc(Cl)cc1,88.5%,106% (inactive),88.5% (inactive),109% (inactive),81.4% (inactive),-7.45% (inactive),88.8%,81.4%,-4.21% (inactive),3.11% (inactive)
COc1ccc(CNc2ccc(C(=O)O)cc2)cc1,102%,87% (inactive),102% (inactive),93% (inactive),91.7% (inactive),4.9% (inactive),86.8%,91.7%,-3.87% (inactive),8.55% (inactive)
CCC(=O)N1CCc2cc(Br)cc(S(=O)(=O)CCC(=O)NCC3CCCO3)c21 (stereo not given),118%,90% (inactive),118% (inactive),106% (inactive),92.8% (inactive),13.4% (inactive),79.4%,92.8%,-6.35% (inactive),6% (inactive)
Cc1nnc(C)c2c(C)n(-c3ccc(Br)cc3)c(C)c12,110%,110% (inactive),110% (inactive),92.3% (inactive),104% (inactive),17.2% (inactive),87.2%,104%,-7.07% (inactive),1.61% (inactive)
O=C1C(Cl)=C(N2CCCCC2)C(=O)N1c1ccccc1Cl,106%,79.5% (inactive),106% (inactive),89.7% (inactive),81.8% (inactive),1.39% (inactive),80.4%,81.8%,-2.6% (inactive),2.95% (inactive)
CCOC(=O)c1sc2nc(C)cc(C)c2c1N,105%,95% (inactive),105% (inactive),110% (inactive),98.4% (inactive),15.6% (inactive),82.8%,98.4%,-5.07% (inactive),4.52% (inactive)
COCCn1nnnc1CN(Cc1cccnc1)Cc1cc2cc(OC)ccc2[nH]c1=O,91%,75% (inactive),91% (inactive),98.6% (inactive),88.3% (inactive),8.82% (inactive),79.5%,88.3%,-7.07% (inactive),4.26% (inactive)
CN1CCN(S(=O)(=O)c2ccc(Sc3nnc(-c4cccs4)n3-c3ccccc3)nc2)CC1,120%,87.5% (inactive),120% (inactive),89.4% (inactive),85.7% (inactive),3.53% (inactive),82.2%,85.7%,-5.27% (inactive),-10% (inactive)
O=C(C1CCC1)N1CCc2cc(S(=O)(=O)N3CCc4ccccc4C3)ccc21,88%,97% (inactive),88% (inactive),72.1% (inactive),89% (inactive),-5.04% (inactive),94%,89%,-5.47% (inactive),-7.54% (inactive)
Cc1nc2c(-c3ccccc3)c(C)nn2c(C)c1CCC(=O)O,97.5%,100% (inactive),97.5% (inactive),85.5% (inactive),86.2% (inactive),-0.87% (inactive),87%,86.2%,-4% (inactive),5.57% (inactive)
Cc1ccc(-c2ccc(=O)n(CCC(=O)NCc3ccccn3)n2)cc1,94.5%,84% (inactive),94.5% (inactive),89.3% (inactive),84.3% (inactive),-1.96% (inactive),86.2%,84.3%,-3.95% (inactive),0.81% (inactive)
CC(=O)C1=C(C)NC(SCSc2ccccc2)=C(C#N)C1c1cccnc1 (stereo not given),80%,106% (inactive),80% (inactive),81.7% (inactive),94.1% (inactive),6.64% (inactive),87.5%,94.1%,0.91% (inactive),-1.64% (inactive)
COc1ccccc1CC1(C)NC(=O)N(CC(=O)Nc2cc(C)on2)C1=O (stereo not given),106%,86% (inactive),106% (inactive),106% (inactive),92.7% (inactive),9.12% (inactive),83.6%,92.7%,-5.81% (inactive),4.13% (inactive)
CCc1nc(C)c(C#N)c2cc(OC)c(OC)cc12,103%,90% (inactive),103% (inactive),77.8% (inactive),82.4% (inactive),8.46% (inactive),74%,82.4%,-0.91% (inactive),3.93% (inactive)
Cc1onc(-c2c(Cl)cccc2Cl)c1C(N)=O,103%,116% (inactive),103% (inactive),100% (inactive),106% (inactive),13.6% (inactive),92.5%,106%,-2.03% (inactive),-5.08% (inactive)
CC1CC(C)CN(CCCNC(=O)COc2cc(=O)n(C)c3ccccc23)C1 (stereo not given),90%,88% (inactive),90% (inactive),85.3% (inactive),90.7% (inactive),16.5% (inactive),74.2%,90.7%,-3.73% (inactive),-4.59% (inactive)
COCCn1nnnc1C(c1ccc(OC)cc1)N1CCN(c2ccccc2F)CC1 (stereo not given),100%,101% (inactive),100% (inactive),107% (inactive),89.7% (inactive),9.91% (inactive),79.8%,89.7%,-2.6% (inactive),-2.06% (inactive)
